Values after ≈ are worked out from the molar mass of the structure shown.
Legend:
Staphylococcus aureus [1] = assay: Antimicrobial activity against methicillin-resistant Staphylococcus aureus isolate NTUH4722 after 18 to 24 hrs by alamar blue assay; type: functional
Method in brief: (§1)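 Broth microdilution per NCCLS standard, Mueller-Hinton broth, 8-point twofold dilutions; exponentially growing cells at 5 10^5 cells/ml with compound, 18–24 h at 37 C; 20% Alamar blue added, fluorescence read; MIC90 taken as lowest concentration preventing at least 90% growth.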

Staphylococcus aureus [2] = assay: Antimicrobial activity against Staphylococcus aureus ATCC 29213 after 18 to 24 hrs by alamar blue assay
Staphylococcus aureus [3] = assay: Antimicrobial activity against oxacillin- and methicillin-resistant Staphylococcus aureus isolate Sa-OXA-R2 after 18 to 24 hrs by alamar blue assay; type: functional; method in brief: as §1
Pseudomonas aeruginosa = assay: Antimicrobial activity against Pseudomonas aeruginosa ATCC 25619 after 18 to 24 hrs by alamar blue assay; type: functional; details: Pseudomonas aeruginosa, ATCC 25619; read-out: MIC
Method in brief: (§2)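 Broth microdilution per NCCLS in Mueller-Hinton broth, 8-point twofold dilutions, 384-well format. Exponential-phase cells at 5 × 10^5 cells/ml incubated with compound 18–24 h at 37 °C, then 20% Alamar blue added and fluorescence read. MIC90 taken as the lowest concentration preventing at least 90% bacterial growth.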

Escherichia coli = assay: Antimicrobial activity against Escherichia coli ATCC […] after 18 to 24 hrs by alamar blue assay; type: functional; details: Escherichia coli; read-out: MIC; method in brief: as §2
[4] = test system: Stenotrophomonas maltophilia; assay: Antimicrobial activity against Stenotrophomonas maltophilia ATCC 13637 after 18 to 24 hrs by alamar blue assay; type: functional; details: Stenotrophomonas maltophilia, ATCC 13637; read-out: MIC; method in brief: as §2
Bacillus subtilis = assay: Antimicrobial activity against Bacillus subtilis ATCC 23857 after 18 to 24 hrs by alamar blue assay; type: functional; method in brief: as §2
Staphylococcus aureus [5] = assay: Antimicrobial activity against methicillin-resistant Staphylococcus aureus ATCC 33592 after 18 to 24 hrs by alamar blue assay; type: functional; details: Staphylococcus aureus, ATCC 33592; read-out: MIC; method in brief: as §1
Serratia marcescens = assay: Antimicrobial activity against Serratia marcescens ATCC 14756 after 18 to 24 hrs by alamar blue assay; type: functional; details: Serratia marcescens, ATCC 14756; read-out: MIC; method in brief: as §2
[6] = test system: Mycolicibacterium smegmatis; assay: Antimicrobial activity against Mycobacterium smegmatis BCRC 11565 after 18 to 24 hrs by alamar blue assay; type: functional; details: Mycolicibacterium smegmatis, BCRC 11565; read-out: MIC; method in brief: as §2
Acinetobacter baumannii = assay: Antimicrobial activity against Acinetobacter baumannii ATCC 49139 after 18 to 24 hrs by alamar blue assay; type: functional; details: Acinetobacter baumannii, ATCC 49139; read-out: MIC; method in brief: as §2

Row | Compound | MIC (Staphylococcus aureus [1]) [µg/mL] | MIC (Staphylococcus aureus [2]) [µg/mL] | MIC (Staphylococcus aureus [3]) [µg/mL] | MIC (Pseudomonas aeruginosa) [µg/mL] | MIC (Escherichia coli) [µg/mL] | MIC [4] [µg/mL] | MIC (Bacillus subtilis) [µg/mL] | MIC (Staphylococcus aureus [5]) [µg/mL] | MIC (Serratia marcescens) [µg/mL] | MIC [6] [µg/mL] | MIC (Acinetobacter baumannii) [µg/mL]
1 | CSc1ccccc1-c1nnc(NC(=O)c2nc3ccccc3s2)o1 | 2 (≈ 5.43 µM) | 4 (≈ 10.9 µM) | 4 (≈ 10.9 µM) | > 256 | > 256 | > 256 | 0.5 (≈ 1.36 µM) | 2 (≈ 5.43 µM) | > 256 | 0.5 (≈ 1.36 µM) | > 256
2 | Cc1ccccc1NS(=O)(=O)c1ccc2c(c1)NC(=O)C(C)S2 (stereo unspecified) | 1.2 (≈ 3.44 µM) | 1.2 (≈ 3.44 µM) | 1.2 (≈ 3.44 µM) | > 256 | > 256 | > 256 | < 0.03 | 1.2 (≈ 3.44 µM) | > 256 | > 64 | > 256
3 | O=C(Nc1nnc(-c2ccccc2Cl)o1)c1nc2ccccc2s1 | 2 (≈ 5.61 µM) | 2 (≈ 5.61 µM) | 32 (≈ 89.7 µM) | > 256 | > 256 | > 256 | 0.5 (≈ 1.4 µM) | 2 (≈ 5.61 µM) | > 256 | 0.5 (≈ 1.4 µM) | > 256
4 | O=C(Nc1nnc(-c2ccc(Cl)cc2)o1)c1cccc(C(F)(F)F)c1 | 0.125 (≈ 0.34 µM) | 1 (≈ 2.72 µM) | 0.125 (≈ 0.34 µM) | > 256 | > 256 | > 256 | 0.5 (≈ 1.36 µM) | 0.5 (≈ 1.36 µM) | > 256 | 0.5 (≈ 1.36 µM) | > 256
5 | Cc1ccc(NS(=O)(=O)c2ccc3c(c2)NCC(C)C(=O)S3)c(C)c1 (stereo unspecified) | 16 (≈ 42.5 µM) | 2 (≈ 5.31 µM) | > 64 | > 256 | > 256 | > 256 | < 0.03 | 2 (≈ 5.31 µM) | > 256 | > 64 | > 256
6 | O=C(Nc1nnc(-c2ccc(F)cc2)o1)c1cccc(Br)c1 | 1 (≈ 2.76 µM) | 2 (≈ 5.52 µM) | 1 (≈ 2.76 µM) | > 256 | > 256 | > 256 | 0.5 (≈ 1.38 µM) | 0.5 (≈ 1.38 µM) | > 256 | 0.5 (≈ 1.38 µM) | > 256
